# Only some compounds are listed: those with a hit (about 3.8% of all), similar ones and a draw of the others.
# V-ATPase pH = alters yeast V-ATPase proton transport; S. cerevisiae, pHLuorin cytosolic pH fluorescence; response, % at 10 µM; 350,000 compounds, 0.37% hits; AID 504577; in the data active = response mostly above about 7.3%, no sharp cut-off; inactive = mostly below about 5.4%; also: actives read high
# MPTP block = permeability transition pore inhibition. isolated mouse mitochondria, Ca2+ swelling absorbance, 30 min. inhibition, % at 10 µM. 360,000 compounds, 1.4% hits. AID 602449;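 active = inhibition of 50% or more, scaled per plate between neutral and stimulator controls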;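 also: 0% = DMSO wells given calcium and 100% = 1 mM EGTA wells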
# T cell HTS = modulates CD8 T cell binding to vesicles; 2C CD8+ T cell-vesicle binding, flow cytometry; stronger effect = lower value; response (vesicle binding), % at 7 µM; 330,000 compounds, 0.068% hits;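 active = response, share of CD8 T cells binding vesicles, and their 90th percentile fluorescence all below set limits, cut at about 80% in these data, passing the limit was not always enough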;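 also: values below 100% mean blocked vesicle binding to the CD8+ T cells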
#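 material = purified 2C TCR transgenic mouse naive CD8+ T cells | controls = Unloaded micro-vesicles (low), QL9 vesicles with 0.7% DMSO (high) | detection = cytometric PE anti-B7-1 and Alexa647 anti-CD8 signals after 1% paraformaldehyde fixation | incubation = binding step 1.5 h, 37 °C, antibody labelling 20 min, ice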
# rCAG binder = r(CAG) repeat RNA binding; TO-PRO-1 dye displacement fluorescence; inhibition, % at 3 µM; 370,000 compounds, 1.3% hits; AID 651821;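 active = inhibition above the plate cutoff, the mean of all test compounds on that plate plus 3 SD, cut at about 35% in these data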;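 also: 0% = DMSO alone and 100% = 100 µM mitoxantrone as full dye displacement; higher means more dye released from RNA so lower well fluorescence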
# B2AR ag = human beta-2 adrenergic receptor agonism by FAP. P07550. Am2.2-beta2AR cells, FAP receptor internalization, flow cytometry. response, % (no concentration beside the values). 340,000 compounds, 0.43% hits. AID 504454;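 active = response above a set limit, near 3 SD of response in nonfluorescent compounds, cut at about 42% in these data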
# Target sequence (P07550 whole entry, looked up): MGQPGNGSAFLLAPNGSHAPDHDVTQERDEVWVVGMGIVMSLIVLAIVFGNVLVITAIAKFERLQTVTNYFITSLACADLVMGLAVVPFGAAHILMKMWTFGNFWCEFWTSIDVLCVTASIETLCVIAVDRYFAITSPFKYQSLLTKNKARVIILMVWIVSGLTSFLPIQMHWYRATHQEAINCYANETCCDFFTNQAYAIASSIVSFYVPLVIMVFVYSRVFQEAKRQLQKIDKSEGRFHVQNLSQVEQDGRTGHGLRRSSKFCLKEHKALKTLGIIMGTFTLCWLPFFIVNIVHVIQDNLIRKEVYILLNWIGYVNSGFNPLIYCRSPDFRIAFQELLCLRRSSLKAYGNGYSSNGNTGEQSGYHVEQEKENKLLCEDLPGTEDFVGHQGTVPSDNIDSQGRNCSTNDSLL
# Exocytosis inh = blocks lytic granule exocytosis; inhibition, % at 10 µM; 360,000 compounds, 0.66% hits; TALL-104 LAMP-1 surface exposure, flow cytometry; cells stimulated with thapsigargin and PMA;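 active = inhibition above about 55%, limit read from the data; inconclusive = no clear call, values can overlap the other calls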
# V-ATPase pH SP = yeast V-ATPase proton transport regulation; response, % at 10 µM; 980 compounds, 2% hits; AID 602197; S. cerevisiae pHLuorin cytosolic pH; shares compounds with V-ATPase pH; in the data active = response above about 24%;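 also: plate controls were vehicle wells for no effect and positive control wells for full effect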
# Numbers without * were called inactive; i = inactive; ? = inconclusive; / = no result given.
SMILES,V-ATPase pH,MPTP block,T cell HTS,rCAG binder,B2AR ag,Exocytosis inh,V-ATPase pH SP
COc1ccccc1NC(=O)C(C)OC(=O)CCCOc1ccccc1 (stereo not drawn),10.9*,-1.0,434.0,-6.3,-5.1,2.1,-2.2
Cc1ccc(NC2OC(C(O)CO)C(O)C2O)cc1[N+](=O)[O-] (stereo not drawn),35.9*,-6.4,122.6,1.7,-2.3,4.6,-4.0
CC(=O)N1CCN(C(=O)CCc2nc3ccccc3c(=O)[nH]2)CC1,-0.8,-8.1,199.2,0.6,5.5,-0.4,/
COc1ccccc1C(=O)Nc1ccc(S(=O)(=O)Nc2nccs2)cc1,-1.6,-0.9,168.3,21.8,6.2,-6.3,/
C=CCOc1ccc(CNn2c(C)n[nH]c2=S)cc1OC,10.0*,-3.4,0.0,-3.1,11.6,-0.7,0.9
Cc1cc(C)n(-c2ccc(C(=O)Nc3ccc(C)c(S(=O)(=O)N(C)C)c3)cc2)n1,1.6,35.5,227.8,-3.0,6.8,0.5,/
C(=C\c1nnc(-c2cccs2)o1)/c1ccccc1,12.9*,1.9,249.0,-0.8,-3.2,4.6,4.3
CCOC(=O)C1CCCN(c2c(NCCCN3CCCC(C)C3)c(=O)c2=O)C1 (stereo not drawn),12.6*,-1.0,429.5,3.9,5.6,-1.4,-0.6
CCc1ccc(OCC(O)CN2CCN(c3ccccc3)CC2)cc1 (stereo not drawn),-0.7,0.0,429.5,-0.8,-5.9,-7.9,/
CCCCCOc1ccc(C(C)(O)C(CN2CCOCC2)c2ccccc2)cc1 (stereo not drawn),13.7*,1.9,197.0,-2.7,-3.8,-5.7,-1.1
CN(C)CCCN(C(=O)c1ccc2c(c1)CCCC2)c1nc2ccc(F)cc2s1,19.1*,-1.3,458.9,-3.1,12.1,7.0,0.4
Cc1ccc(C)c(OCc2ccc(C(=O)Nc3ccc([N+](=O)[O-])cn3)o2)c1,9.9*,1.0,411.6,6.8,9.3,3.9,4.5
CC(=O)N/C(=C\c1ccccc1)C(=O)N1CCOCC1,10.4*,-0.1,202.1,0.4,7.5,-2.4,1.7
NC(=O)CSc1nnc(-c2cccs2)n1Cc1ccco1,-1.1,1.9,320.0,-5.9,-4.5,-3.7,/
Cc1cc(C(=O)O[C@H]2CCC[C@@]3(C(=O)N(Cc4ccccc4)c4ccccc43)[C@H]2NC(=O)CCc2ccccc2)no1,/,/,/,4.7,/,/,/
COC1=C[C@H](C(=O)NCCOC(C)=O)[C@H](C)[C@@H](c2ccccc2)CC1=O,/,/,/,8.1,/,/,/
Cc1cccc(C)c1NC(=O)CNC(=O)c1ccncc1,8.3*,-0.2,363.0,2.7,3.2,2.8,-2.0
O=c1cc(CCl)nc2sc3ccccc3n12,12.6*,-0.3,256.9,10.1,-3.6,3.1,0.9
N#CCc1c(C#N)c(N)nc(N2CCCC(O)C2)c1C#N (stereo not drawn),10.8*,0.9,i,3.6,0.7,-1.4,-0.2
Cc1cc(C)cc(NS(=O)(=O)c2ccc(NC(=S)NC(=O)c3ccc(Br)o3)cc2)c1,-4.3,1.0,342.9,23.7,-3.1,4.3,/
COCCN1CCN(C(=O)C2CCC(=O)N(CCc3cccc(F)c3)C2)CC1 (stereo not drawn),7.4*,-1.3,146.8,-5.8,4.0,4.3,-7.1
CCOC(=O)c1[nH]ncc1CN1CCCC(C(=O)c2cc(Cl)ccc2OC)C1 (stereo not drawn),2.5,1.1,239.7,-4.2,0.8,-0.5,/
CCN1CCN(CCCNC(=O)Cn2nc(C)n3nc(-c4ccccc4)cc3c2=O)CC1,18.8*,0.3,165.7,-0.6,-0.8,-4.5,2.3
CCOc1ccc(N(CC(=O)Nc2c(C)n(C)n(-c3ccccc3)c2=O)S(=O)(=O)c2cccc3cccnc23)cc1,/,/,/,6.2,/,/,/
O=S(N1CCCCC1)C12CC3CC(CC(C3)C1)C2 (stereo not drawn),14.5*,-0.5,333.3,-3.8,-1.3,5.0,1.6
SMILES,V-ATPase pH,MPTP block,T cell HTS,rCAG binder,B2AR ag,Exocytosis inh,V-ATPase pH SP
C=CCN1[C@@H](CC(C)C)COc2cccc(F)c2S1(=O)=O,/,/,/,-0.2,/,/,/
Cc1ccc(/C=C/C(=O)c2ccc([N+](=O)[O-])o2)cc1,/,/,200.0,8.2,/,/,/
COc1ccccc1NC(=O)c1cc2ccccc2o/c1=N\O,0.6,1.2,316.7,6.0,12.4,0.2,/
CCOc1ncccc1C(=O)Nc1nc(C(C)(C)C)cs1,9.4*,1.1,450.9,-5.2,15.1,1.7,-0.2
CN(/N=C/c1ccc(-c2ccc([N+](=O)[O-])cc2)o1)c1ccccc1,0.0,8.0,177.5,-3.6,-395.9,-10.9,/
COc1ccc(OC)c(C(=O)COC(=O)c2ccc([N+](=O)[O-])o2)c1,0.2,0.1,342.8,1.5,6.0,6.9,/

# Screening results: PubChem BioAssay, several laboratories
